Our source for the inhibition and IC50 values is ChEMBL document CHEMBL3112519, “Degrasyn-like symmetrical compounds: possible therapeutic agents for multiple myeloma (MM-I)” (Bioorg Med Chem, 2014).

Experiment [1] in a line: Cytotoxicity against human MM1S cells at 10 uM after 72 hrs by MTT assay. Format: functional. The following applies: MM1.S. The procedure, abridged: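 MM1.S cells were grown in RPMI 1640 with 10% heat-inactivated FBS and 2 mM glutamine and plated at 20,000 cells per well. They were exposed to a single 10 μM final concentration (DMSO ≤0.1%) or vehicle for 72 h at 37 °C. MTT was added for 2 h, followed by SDS/DMF lysis for 6 h and OD570 reading. Percent growth inhibition was calculated against vehicle.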

Experiment [2] in a line: Cytotoxicity against human MM1S cells after 72 hrs by MTT assay. Format: functional, cell-based. The following applies: MM1.S. The procedure, abridged:
(§1)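 Cells were grown in RPMI 1640 with 10% heat-inactivated FBS and 2 mM glutamine. Non-adherent cells were seeded at 20,000 per well and adherent cells at 5,000. Compounds were serially diluted in medium from a final top concentration of 10 μM (DMSO ≤0.1%), with vehicle controls, and incubated at 37 °C for 72 h. MTT was added for 2 h, then SDS/DMF lysis (pH 4.7) for 6 h, and OD570 was read. IC50 was taken from the concentration range.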
On the technique in general: Formazan colour is commonly taken as a measure of viable cells.

A further experiment concerns A-375. Briefly: Cytotoxicity against human A375 cells after 72 hrs by MTT assay. Format: functional, cell-based. To be noted: A-375, 72 h. In a few lines:
as §1

Experiment [3] concerns the target Mast/stem cell growth factor receptor Kit (Homo sapiens) (UniProt P10721). As to the kind of experiment: Inhibition of human c-kit kinase at 10000 nM.
Experiment [4] has as its target Tyrosine-protein kinase JAK2 (Homo sapiens) (UniProt O60674). As to the kind of experiment: Inhibition of human JAK2 kinase at 10000 nM.
For the next experiment, the species on record is Homo sapiens. Briefly: Inhibition of human Bcr-Abl kinase at 10000 nM.
A further experiment relates to K562. As to the kind of experiment: Cytotoxicity against human K562 cells after 72 hrs by MTT assay. Format: functional, cell-based. To be noted: K562, 72 h. In a few lines:
as §1

Experiment [5] is described as follows: Cytotoxicity against human Mino cells after 72 hrs by MTT assay. Format: functional, cell-based. In a few lines:
as §1

The target of experiment [6] is T1, Ubiquitin carboxyl-terminal hydrolase 9X (Homo sapiens, UniProt Q93008). As to the kind of experiment: Inhibition of Usp9x in human Z138 cells using HA-Ub vinyl-sulfone as substrate at 1.25 to 5 uM after 4 hrs by immunoblotting analysis. Format: cell-based. (In general: A western blot detects proteins with antibodies after separation by electrophoresis.)
T1 sequence (Q93008 whole entry, the tested form may be a part): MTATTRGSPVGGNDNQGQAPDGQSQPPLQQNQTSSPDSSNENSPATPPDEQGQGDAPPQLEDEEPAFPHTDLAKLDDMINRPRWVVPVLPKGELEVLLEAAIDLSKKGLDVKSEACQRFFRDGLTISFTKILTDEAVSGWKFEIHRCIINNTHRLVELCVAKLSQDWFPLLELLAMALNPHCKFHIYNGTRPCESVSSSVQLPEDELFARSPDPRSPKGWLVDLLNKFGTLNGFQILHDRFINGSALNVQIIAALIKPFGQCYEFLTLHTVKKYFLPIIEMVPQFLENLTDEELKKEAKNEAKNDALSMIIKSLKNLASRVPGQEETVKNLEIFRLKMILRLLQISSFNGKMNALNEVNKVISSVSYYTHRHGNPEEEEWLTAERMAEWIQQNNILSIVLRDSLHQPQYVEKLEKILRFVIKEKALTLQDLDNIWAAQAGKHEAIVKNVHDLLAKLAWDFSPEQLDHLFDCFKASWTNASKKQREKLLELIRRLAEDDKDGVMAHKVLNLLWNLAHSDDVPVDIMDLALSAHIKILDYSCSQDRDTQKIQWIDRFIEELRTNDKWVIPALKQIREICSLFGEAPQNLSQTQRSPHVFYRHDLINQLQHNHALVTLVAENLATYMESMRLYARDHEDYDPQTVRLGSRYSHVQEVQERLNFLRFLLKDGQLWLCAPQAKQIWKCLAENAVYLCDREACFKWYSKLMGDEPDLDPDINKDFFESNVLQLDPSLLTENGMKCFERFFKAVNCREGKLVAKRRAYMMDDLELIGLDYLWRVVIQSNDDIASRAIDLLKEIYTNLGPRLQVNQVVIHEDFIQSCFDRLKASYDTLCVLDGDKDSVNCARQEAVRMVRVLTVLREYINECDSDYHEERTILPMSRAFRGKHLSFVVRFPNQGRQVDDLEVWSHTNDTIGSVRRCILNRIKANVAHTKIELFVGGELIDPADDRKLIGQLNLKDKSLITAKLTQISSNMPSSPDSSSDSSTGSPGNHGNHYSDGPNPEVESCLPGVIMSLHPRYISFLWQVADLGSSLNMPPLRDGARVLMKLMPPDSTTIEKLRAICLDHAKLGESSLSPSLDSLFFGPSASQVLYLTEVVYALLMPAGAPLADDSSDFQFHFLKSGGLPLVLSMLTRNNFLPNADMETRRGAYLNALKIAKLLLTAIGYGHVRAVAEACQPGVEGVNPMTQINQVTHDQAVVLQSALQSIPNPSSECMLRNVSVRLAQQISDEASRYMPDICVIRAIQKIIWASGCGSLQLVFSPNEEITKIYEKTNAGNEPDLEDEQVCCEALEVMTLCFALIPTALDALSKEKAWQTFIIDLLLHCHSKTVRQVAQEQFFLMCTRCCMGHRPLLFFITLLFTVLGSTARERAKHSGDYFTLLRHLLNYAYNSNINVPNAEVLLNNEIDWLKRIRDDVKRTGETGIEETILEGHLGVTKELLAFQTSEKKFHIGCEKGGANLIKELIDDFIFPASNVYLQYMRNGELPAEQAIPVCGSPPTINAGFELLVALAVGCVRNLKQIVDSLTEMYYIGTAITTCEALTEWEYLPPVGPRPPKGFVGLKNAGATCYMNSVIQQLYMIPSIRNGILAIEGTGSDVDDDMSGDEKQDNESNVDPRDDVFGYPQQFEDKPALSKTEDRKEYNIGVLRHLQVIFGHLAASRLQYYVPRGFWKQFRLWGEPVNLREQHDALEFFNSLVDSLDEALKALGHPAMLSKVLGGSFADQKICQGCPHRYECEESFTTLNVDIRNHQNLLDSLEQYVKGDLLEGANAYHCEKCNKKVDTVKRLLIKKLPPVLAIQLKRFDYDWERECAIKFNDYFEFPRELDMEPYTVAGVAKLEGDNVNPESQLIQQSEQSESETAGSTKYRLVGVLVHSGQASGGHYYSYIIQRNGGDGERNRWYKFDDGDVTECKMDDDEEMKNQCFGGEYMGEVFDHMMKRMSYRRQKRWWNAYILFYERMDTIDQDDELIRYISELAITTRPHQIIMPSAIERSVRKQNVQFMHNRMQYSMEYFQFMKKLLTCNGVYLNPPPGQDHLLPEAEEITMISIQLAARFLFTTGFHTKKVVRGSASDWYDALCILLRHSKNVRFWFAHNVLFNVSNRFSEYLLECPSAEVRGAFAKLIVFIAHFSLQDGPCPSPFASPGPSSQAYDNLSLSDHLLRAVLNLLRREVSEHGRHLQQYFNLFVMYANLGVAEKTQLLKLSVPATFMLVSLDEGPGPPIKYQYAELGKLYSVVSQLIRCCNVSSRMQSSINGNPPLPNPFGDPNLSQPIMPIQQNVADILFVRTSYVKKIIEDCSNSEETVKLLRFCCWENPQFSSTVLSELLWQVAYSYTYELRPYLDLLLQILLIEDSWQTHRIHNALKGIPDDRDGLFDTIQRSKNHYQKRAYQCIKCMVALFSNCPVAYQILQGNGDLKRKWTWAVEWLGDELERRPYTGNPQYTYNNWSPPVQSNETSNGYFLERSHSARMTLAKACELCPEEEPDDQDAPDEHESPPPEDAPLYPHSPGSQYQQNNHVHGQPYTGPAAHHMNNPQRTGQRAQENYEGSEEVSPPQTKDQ
Experiment [7] has as its target T1, Ubiquitin carboxyl-terminal hydrolase 9X. As to the kind of experiment: Inhibition of human recombinant N-terminal His6-Smt3-fusion-tagged Usp9x catalytic domain expressed in Escherichia coli using Ub-AMC as substrate incubated for 30 mins prior to substrate addition by fluorescence assay.

What is called inhibition is the relative decrease from the control value, in per cent. For orientation: pIC50 means the IC50 on a negative log10 scale, so that one unit is a factor of ten.

pIC50: −log10 of the molar value. Calls of active or inactive are those of the source. The rule behind the calls is not given here. Bounds are passed on as bounds.

Sequence of Tyrosine-protein kinase JAK2 (Homo sapiens) (O60674 whole entry): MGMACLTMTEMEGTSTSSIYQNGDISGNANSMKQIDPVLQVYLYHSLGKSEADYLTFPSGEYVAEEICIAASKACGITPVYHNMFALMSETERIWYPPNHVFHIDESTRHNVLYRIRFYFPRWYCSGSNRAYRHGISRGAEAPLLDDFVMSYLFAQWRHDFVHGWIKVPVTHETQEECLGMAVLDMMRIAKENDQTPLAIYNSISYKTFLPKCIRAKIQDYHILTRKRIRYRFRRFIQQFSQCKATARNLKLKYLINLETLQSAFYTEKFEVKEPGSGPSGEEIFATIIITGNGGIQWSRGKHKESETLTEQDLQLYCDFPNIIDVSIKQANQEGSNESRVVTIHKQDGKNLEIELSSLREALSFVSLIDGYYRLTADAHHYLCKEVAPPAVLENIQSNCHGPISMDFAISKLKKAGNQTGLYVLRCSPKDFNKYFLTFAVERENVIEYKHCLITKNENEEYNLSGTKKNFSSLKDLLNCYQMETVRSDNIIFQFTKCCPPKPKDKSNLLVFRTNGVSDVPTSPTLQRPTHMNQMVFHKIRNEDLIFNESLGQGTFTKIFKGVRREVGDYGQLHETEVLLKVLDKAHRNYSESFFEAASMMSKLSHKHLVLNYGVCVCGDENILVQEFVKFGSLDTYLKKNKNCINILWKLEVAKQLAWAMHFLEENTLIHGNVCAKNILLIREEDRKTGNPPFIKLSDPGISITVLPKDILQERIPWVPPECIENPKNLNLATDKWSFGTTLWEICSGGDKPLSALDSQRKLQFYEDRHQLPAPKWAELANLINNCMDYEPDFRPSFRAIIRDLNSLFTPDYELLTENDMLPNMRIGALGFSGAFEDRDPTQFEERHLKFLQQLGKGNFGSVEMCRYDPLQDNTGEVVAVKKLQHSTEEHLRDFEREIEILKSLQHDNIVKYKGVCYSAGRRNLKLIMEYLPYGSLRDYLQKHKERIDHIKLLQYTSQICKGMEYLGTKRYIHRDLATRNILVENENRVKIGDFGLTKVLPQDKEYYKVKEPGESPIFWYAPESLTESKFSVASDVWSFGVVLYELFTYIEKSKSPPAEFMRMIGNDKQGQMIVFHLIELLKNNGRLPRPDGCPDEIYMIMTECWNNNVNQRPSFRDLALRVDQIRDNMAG
Sequence of Mast/stem cell growth factor receptor Kit (Homo sapiens) (P10721 whole entry): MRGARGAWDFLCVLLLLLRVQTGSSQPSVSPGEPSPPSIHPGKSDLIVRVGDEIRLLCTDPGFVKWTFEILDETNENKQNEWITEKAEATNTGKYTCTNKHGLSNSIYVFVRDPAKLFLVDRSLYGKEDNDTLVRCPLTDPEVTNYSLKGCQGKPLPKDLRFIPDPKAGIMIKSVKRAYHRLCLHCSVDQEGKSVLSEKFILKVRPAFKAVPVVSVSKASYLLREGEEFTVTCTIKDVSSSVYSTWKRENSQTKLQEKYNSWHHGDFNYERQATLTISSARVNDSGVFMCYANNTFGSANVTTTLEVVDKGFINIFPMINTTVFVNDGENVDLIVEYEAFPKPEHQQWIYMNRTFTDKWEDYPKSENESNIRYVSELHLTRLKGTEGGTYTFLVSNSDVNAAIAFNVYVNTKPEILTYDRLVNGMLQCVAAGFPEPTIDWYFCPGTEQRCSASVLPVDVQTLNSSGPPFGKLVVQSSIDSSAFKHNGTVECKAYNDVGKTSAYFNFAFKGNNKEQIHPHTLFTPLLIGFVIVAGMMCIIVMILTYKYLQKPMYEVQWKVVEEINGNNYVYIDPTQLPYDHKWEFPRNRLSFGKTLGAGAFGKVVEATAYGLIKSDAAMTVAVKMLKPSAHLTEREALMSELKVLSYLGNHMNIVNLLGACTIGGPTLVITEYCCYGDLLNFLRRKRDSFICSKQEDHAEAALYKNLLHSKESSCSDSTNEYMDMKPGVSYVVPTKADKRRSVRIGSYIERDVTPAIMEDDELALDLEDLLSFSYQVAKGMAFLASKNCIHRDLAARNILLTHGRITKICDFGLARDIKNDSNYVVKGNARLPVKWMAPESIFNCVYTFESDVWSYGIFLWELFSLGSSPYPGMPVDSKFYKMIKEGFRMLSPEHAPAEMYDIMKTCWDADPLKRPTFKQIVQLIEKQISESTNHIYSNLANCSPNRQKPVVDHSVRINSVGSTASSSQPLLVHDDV

In turn, `C[C@H](NC(=O)/C(C#N)=C/c1cccnc1)c1ccccc1` registered an inhibition at 10 µM in experiment [1] of 44%. For `N#C/C(=C\c1ccc(/C=C(\C#N)C(=O)N[C@@H](CO)c2ccccc2)cc1)C(=O)N[C@@H](CO)c1ccccc1`, the negative logarithm of the IC50 (pIC50) in experiment [2] was 5.70.

Turning to `CCC[C@H](NC(=O)/C(C#N)=C/c1cccc(/C=C(\C#N)C(=O)N[C@@H](CCC)c2ccccc2)n1)c1ccccc1`, the pIC50 in [2] is 5.92. As to `N#C/C(=C/c1cccc(Br)n1)C(=O)NCc1cccc(CNC(=O)/C(C#N)=C\c2cccc(Br)n2)c1`, the pIC50 in experiment [2] is 6.62; with A-375 it was 6.22; in the experiment with K562, 6.40; in experiment [5], 6.70. The inhibition entry (in [3]; in [4]; in the experiment filed under Homo sapiens) was “inactive” in each case. Turning to `N#C/C(=C\c1cccc(/C=C(\C#N)C(=O)N[C@@H](Cc2ccccc2)c2ccccc2)c1)C(=O)N[C@@H](Cc1ccccc1)c1ccccc1`, the negative-log IC50 (pIC50) in [2] was 6.21. Still for that read-out and setting: for `N#C/C(=C/c1cnc[nH]1)C(=O)NCc1cccc(CNC(=O)/C(C#N)=C\c2cnc[nH]2)c1` the value was less than 5.30; for `N#C/C(=C/c1cc(-c2ccccc2)cs1)C(=O)NCc1cccc(CNC(=O)/C(C#N)=C\c2cc(-c3ccccc3)cs2)c1`, less than 5.30; for `COc1ccc(C(CC2CC2)NC(=O)/C(C#N)=C/c2cccc(/C=C(\C#N)C(=O)NC(CC3CC3)c3ccc(OC)cc3)c2)cc1` (racemic), 5.92. Turning to `N#C/C(=C\c1ccccc1)C(=O)N1CCC(C(c2ccccc2)c2ccccc2)CC1`, the inhibition at 10 µM in experiment [1] was found to be 14%.

`N#C/C(=C\c1cccc(/C=C(\C#N)C(=O)N[C@@H](CO)c2ccccc2)n1)C(=O)N[C@@H](CO)c1ccccc1`: in experiment [2], the pIC50 is less than 5.70. For the compound `CCCCOc1ccc(/C=C(\C#N)C(=O)N[C@@H](C)c2ccccc2)cc1`, in experiment [1], at 10 µM the inhibition was 31%. With `N#C/C(=C/c1ccc(-c2cccs2)s1)C(=O)NCc1cccc(CNC(=O)/C(C#N)=C\c2ccc(-c3cccs3)s2)c1`, in experiment [2], the negative logarithm of the IC50 (pIC50) is less than 5.30.

Compound `CCCCCCOc1ccc(/C=C(/C#N)C(=O)NCc2cccc(CNC(=O)/C(C#N)=C\c3ccc(OCCCCCC)cc3)c2)cc1` gave a negative logarithm of the IC50 (pIC50) in [2] of 5.30. The same measure, in the same setting: for `C[C@H](NC(=O)/C(C#N)=C/c1ccc(/C=C(\C#N)C(=O)N[C@@H](C)c2ccccc2)cc1)c1ccccc1` the value was less than 5.30. Turning to `C[C@H](NC(=O)/C(C#N)=C/c1cccc(/C=C(\C#N)C(=O)N[C@@H](C)c2ccccc2)c1)c1ccccc1`, the negative logarithm of the IC50 (pIC50) is 6.40 in [2], 6.10 in the experiment with A-375, 6.22 in the experiment with K562 and 6.40 in [5]. In addition, the inhibition at 10 µM in experiment [1] came out at 100%.

In the case of `N#C/C(=C/c1c[nH]c2ccccc12)C(=O)NCc1cccc(CNC(=O)/C(C#N)=C\c2c[nH]c3ccccc23)c1`, the negative logarithm of the IC50 (pIC50) in [2] was less than 5.30. On to `C[C@H](NC(=O)/C(C#N)=C/c1ccc(-c2ccccc2)cc1)c1ccccc1`, for which the inhibition at 10 µM in experiment [1] worked out at 49%.

In experiment [2], `COc1ccc(/C=C(/C#N)C(=O)NCc2cccc(CNC(=O)/C(C#N)=C\c3ccc(OC)c(OC)c3)c2)cc1OC` had a pIC50 of 5.70. As for `COc1cccc(/C=C(/C#N)C(=O)NCc2cccc(CNC(=O)/C(C#N)=C\c3cccc(OC)n3)c2)n1`, in experiment [2], the negative logarithm of the IC50 (pIC50) was less than 5.30.

The compound `N#C/C(=C\c1cccc(/C=C(\C#N)C(=O)N[C@@H](CO)c2ccccc2)c1)C(=O)N[C@@H](CO)c1ccccc1` gave a negative-log IC50 (pIC50) in experiment [2] of less than 5.70. As to `COC(=O)c1ccc(/C=C(\C#N)C(=O)N[C@@H](C)c2ccccc2)cc1`, the inhibition at 10 µM in experiment [1] was 67%. As for `CC(C)c1ccc(/C=C(\C#N)C(=O)NCc2ccc(Cl)cc2)cc1`, the inhibition at 10 µM in experiment [1] amounted to 21%. As to `C[C@H](NC(=O)/C(C#N)=C/c1cc(/C=C(\C#N)C(=O)N[C@@H](C)c2ccccc2)cc(/C=C(\C#N)C(=O)N[C@@H](C)c2ccccc2)c1)c1ccccc1`, in experiment [2], the pIC50 was 6.15. On the same count and under the same terms, as for `Cc1ccc(Cl)c(C=C(C#N)C(=O)NCc2cccc(CNC(=O)C(C#N)=Cc3c(Cl)ccc(C)c3F)c2)c1F`, the figure is 6.22; as for `N#C/C(=C/c1ccc(O)c(Br)c1)C(=O)NCc1cccc(CNC(=O)/C(C#N)=C\c2ccc(O)c(Br)c2)c1`, less than 5.00. In experiment [2], `C[C@H](NC(=O)/C(C#N)=C/c1ccc(/C=C(\C#N)C(=O)N[C@@H](C)c2ccccc2Cl)cc1)c1ccccc1Cl` gave a pIC50 of less than 5.30. On the same count and under the same terms, for `N#C/C(=C/c1ccc(N2CCCCC2)cc1)C(=O)NCc1cccc(CNC(=O)/C(C#N)=C\c2ccc(N3CCCCC3)cc2)c1` the value was less than 5.30; for `N#C/C(=C/c1cc(Cl)c(Cl)cn1)C(=O)NCc1cccc(CNC(=O)/C(C#N)=C\c2cc(Cl)c(Cl)cn2)c1`, 5.90; for `CCC[C@H](NC(=O)/C(C#N)=C/c1cccc(/C=C(\C#N)C(=O)N[C@@H](CCC)c2ccccc2)c1)c1ccccc1`, 6.22. Compound `N#C/C(=C\C=C\c1ccc(O)c(O)c1)C(=O)NCc1cccc(CNC(=O)/C(C#N)=C/C=C/c2ccc(O)c(O)c2)c1` gave a pIC50 in [2] of less than 5.30. In experiment [1], `C[C@H](NC(=O)/C(C#N)=C/c1cccs1)c1ccccc1` showed an inhibition at 10 µM of 14%. As for `CCC[C@H](NC(=O)/C(C#N)=C/c1cccc(Br)n1)c1ccccc1`, the inhibition result in [6] is “Active”. For the same compound, the pIC50 is 5.92 in experiment [2]; 5.23 in experiment [7]; 5.77 with A-375; 5.62 in the experiment with K562; 6.10 in [5]. For the same compound, the inhibition at 10 µM in experiment [1] was found to be 97%.

Take `COc1ccc([C@H](C)NC(=O)/C(C#N)=C/c2cccc(/C=C(\C#N)C(=O)N[C@@H](C)c3ccc(OC)cc3)c2)cc1`: the negative logarithm of the IC50 (pIC50) in experiment [2] was 6.00. Take `CC[C@H](NC(=O)/C(C#N)=C/c1cccc(/C=C(\C#N)C(=O)N[C@@H](CC)c2ccccc2)c1)c1ccccc1`: the negative-log IC50 (pIC50) in experiment [2] is 6.10. Compound `N#C/C(=C/c1ccc2[nH]ccc2c1)C(=O)NCc1cccc(CNC(=O)/C(C#N)=C\c2ccc3[nH]ccc3c2)c1` gave a pIC50 in [2] of less than 5.30. In [2], `N#C/C(=C/c1ccc([N+](=O)[O-])c(O)c1)C(=O)NCc1cccc(CNC(=O)/C(C#N)=C\c2ccc([N+](=O)[O-])c(O)c2)c1` gave a pIC50 of 6.15. On the same count and under the same terms, for `N#C/C(=C/c1csc2ccccc12)C(=O)NCc1cccc(CNC(=O)/C(C#N)=C\c2csc3ccccc23)c1` the value was less than 5.30. `C[C@H](NC(=O)/C(C#N)=C/c1ccc(C(F)(F)F)cc1)c1ccccc1` returned an inhibition at 10 µM in [1] of 63%. Take `C[C@H](NC(=O)/C(C#N)=C/c1cccc(/C=C(\C#N)C(=O)N[C@@H](C)c2ccccc2)n1)c1ccccc1`: the pIC50 in [2] is 5.89.
